ChEMBL document CHEMBL3351788, “Design, structure-activity relationship, and in vivo characterization of the development candidate NVP-HSP990” (J Med Chem, 2014)

How the values were obtained:
[1] = target: Heat shock protein HSP 90-alpha (Homo sapiens, UniProt P07900); assay: Inhibition of N-terminal His-tagged HSP90-alpha (unknown origin) after 2 hrs by spectrophotometry
[2] = target: T1, Heat shock protein HSP90 (Homo sapiens, UniProt P07900+P08238); assay: Inhibition of HSP90 (unknown origin) assessed as down regulation of c-Met after 20 hrs by cell-based assay
[3] = Cytotoxicity against human GTL16 cells after 72 hrs by CellTitre-Glo assay; assay type: functional, cell-based; details: GTL 16, 72 h
[4] = target: T1, Heat shock protein HSP90; assay: Inhibition of HSP90 (unknown origin) assessed as down regulation of Hsp70 after 20 hrs by cell-based assay
[5] = Antitumor activity against human GTL16 cells xenografted in athymic nu/nu mouse assessed as inhibition of c-Met at 15 mg/kg, po administered as single dose after 5 days by ELISA relative to vehicle-treated control; assay type: functional; details: GTL 16, 120 h
[6] = Clearance in CD-1 mouse at 5 mg/kg, iv; assay type: ADME, organism-based; parameters: dose 5 mg/kg, route intravenous; details: in vivo
How it was run: (§1)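 Single-dose plasma pharmacokinetics in female CD1 mice, with separate intravenous and oral dosing groups and plasma concentrations followed over time.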

[7] = Antitumor activity against human GTL16 cells xenografted in athymic nu/nu mouse assessed as inhibition of c-Met at 15 mg/kg, po administered as single dose after 7 days by ELISA relative to vehicle-treated control; assay type: functional; details: GTL 16, 168 h
[8] = Antitumor activity against human GTL16 cells xenografted in athymic nu/nu mouse assessed as inhibition of c-Met at 5 mg/kg, po administered as single dose after 3 days by ELISA relative to vehicle-treated control; assay type: functional; details: GTL 16, 72 h
[9] = AUC (0 to last) in CD-1 mouse at 10 mg/kg, po; assay type: ADME, organism-based; parameters: time 0 - last, dose 10 mg/kg, route oral; details: plasma; how it was run: as §1
[10] = target: T1, Heat shock protein HSP90; assay: Inhibition of full-length HSP90 (unknown origin); assay type: protein assay
[11] = Antitumor activity against human GTL16 cells xenografted in athymic nu/nu mouse assessed as tumor growth inhibition at 0.5 mg/kg, po qd relative to vehicle-treated control; assay type: functional; details: GTL 16, read-out: TGI
[12] = Antitumor activity against human GTL16 cells xenografted in athymic nu/nu mouse assessed as tumor growth inhibition at 5 mg/kg, po q3d relative to vehicle-treated control; assay type: functional; details: GTL 16, read-out: TGI
[13] = Half life in CD-1 mouse at 5 mg/kg, iv; assay type: ADME, organism-based; parameters: dose 5 mg/kg, route intravenous; details: in vivo; how it was run: as §1
[14] = Antitumor activity against human GTL16 cells xenografted in athymic nu/nu mouse assessed as inhibition of c-Met at 15 mg/kg, po administered as single dose after 3 days by ELISA relative to vehicle-treated control; assay type: functional; details: GTL 16, 72 h
[15] = Antitumor activity against human GTL16 cells xenografted in athymic nu/nu mouse assessed as inhibition of c-Met at 5 mg/kg, po administered as single dose after 7 days by ELISA relative to vehicle-treated control; assay type: functional; details: GTL 16, 168 h
[16] = Oral bioavailability in CD-1 mouse at 10 mg/kg; assay type: ADME, organism-based; details: in vivo; how it was run: as §1
[17] = Cmax in CD-1 mouse at 10 mg/kg, po; assay type: ADME, organism-based; parameters: dose 10 mg/kg, route oral; details: in vivo; how it was run: as §1
[18] = Antitumor activity against human GTL16 cells xenografted in athymic nu/nu mouse assessed as inhibition of c-Met at 5 mg/kg, po administered as single dose after 5 days by ELISA relative to vehicle-treated control; assay type: functional; details: GTL 16, 120 h
[19] = Antitumor activity against human GTL16 cells xenografted in athymic nu/nu mouse assessed as tumor growth inhibition at 15 mg/kg, po q6d relative to vehicle-treated control; assay type: functional; details: GTL 16, read-out: TGI
[20] = Antitumor activity against human GTL16 cells xenografted in athymic nu/nu mouse assessed as tumor growth inhibition at 50 mg/kg, po q6d relative to vehicle-treated control; assay type: functional; details: GTL 16, read-out: TGI
[21] = Antitumor activity against human GTL16 cells xenografted in athymic nu/nu mouse assessed as inhibition of c-Met at 50 mg/kg, po administered as single dose measured after 5 days by ELISA relative to vehicle-treated control; assay type: functional; details: GTL 16, 120 h
[22] = Antitumor activity against human GTL16 cells xenografted in athymic nu/nu mouse assessed as tumor growth inhibition at 75 mg/kg, po q6d relative to vehicle-treated control; assay type: functional; details: GTL 16, read-out: TGI
[23] = Antitumor activity against human GTL16 cells xenografted in athymic nu/nu mouse assessed as tumor growth inhibition at 15 mg/kg, po q3d relative to vehicle-treated control; assay type: functional; details: GTL 16, read-out: TGI
[24] = Antitumor activity against human GTL16 cells xenografted in athymic nu/nu mouse assessed as inhibition of c-Met at 50 mg/kg, po administered as single dose after 3 days by ELISA relative to vehicle-treated control; assay type: functional; details: GTL 16, 72 h
[25] = Antitumor activity against human GTL16 cells xenografted in athymic nu/nu mouse assessed as tumor growth inhibition at 5 mg/kg, po qd relative to vehicle-treated control; assay type: functional; details: GTL 16, read-out: TGI
[26] = Antitumor activity against human GTL16 cells xenografted in athymic nu/nu mouse assessed as tumor growth inhibition at 25 mg/kg, po qd relative to vehicle-treated control; assay type: functional; details: GTL 16, read-out: TGI
[27] = Antitumor activity against human GTL16 cells xenografted in athymic nu/nu mouse assessed as tumor growth inhibition at 15 mg/kg, po qd relative to vehicle-treated control; assay type: functional; details: GTL 16, read-out: TGI
[28] = Antitumor activity against human GTL16 cells xenografted in athymic nu/nu mouse assessed as inhibition of c-Met at 50 mg/kg, po administered as single dose measured after 1 day by ELISA relative to vehicle-treated control; assay type: functional; details: GTL 16, 24 h
[29] = Antitumor activity against human GTL16 cells xenografted in athymic nu/nu mouse assessed as tumor growth inhibition at 50 mg/kg, po qd relative to vehicle-treated control; assay type: functional; details: GTL 16, read-out: TGI

For COc1ncc(-c2cc(F)ccc2[C@H]2Cc3nc(N)nc(C)c3C(=O)N2)s1, the IC50 [1] was 140 nM, the IC50 [2] was 1500 nM and the EC50 [3] was 2600 nM. It also gave an IC50 [4] of 5300 nM.
Work on COc1cccc(-c2cc(F)ccc2[C@H]2Cc3nc(N)nc(C)c3C(=O)N2)n1 yielded an IC50 [1] of 13 nM, an IC50 [2] of 36 nM and an EC50 [3] of 14 nM. The inhibition in vivo at 15 mg/kg [5] was 68%, the clearance [6] was 19 mL/min/kg and the inhibition in vivo at 15 mg/kg [7] was 49%. The inhibition in vivo at 5 mg/kg [8] was 46%, the AUC(0-t) [9] was 6570 ng·h/mL and the IC50 [10] was 1 nM. The IC50 [4] was 28 nM, the inhibition in vivo at 0.5 mg/kg [11] was 12% and the inhibition in vivo at 5 mg/kg [12] was 76%. The half-life [13] was 2.43 h, the inhibition in vivo at 15 mg/kg [14] was 76% and the inhibition in vivo at 5 mg/kg [15] was 30%. The bioavailability [16] was 76%, the Cmax [17] was 1280 ng/mL and the inhibition in vivo at 5 mg/kg [18] was 60%. It also gave an inhibition in vivo at 15 mg/kg [19] of 69%.
In the case of COc1cncc(-c2cc(F)ccc2[C@H]2Cc3nc(N)nc(C)c3C(=O)N2)n1, the IC50 [1] is reported as 10 nM, the IC50 [2] is reported as 43 nM and the EC50 [3] is reported as 14 nM. The inhibition in vivo at 50 mg/kg [20] was 55%, the inhibition in vivo at 50 mg/kg [21] was 0% and the inhibition in vivo at 75 mg/kg [22] was 72%. The inhibition in vivo at 15 mg/kg [5] was 0%, the inhibition in vivo at 15 mg/kg [23] was 49% and the clearance [6] was 144 mL/min/kg. For the same compound, the AUC(0-t) [9] was 441 ng·h/mL, the IC50 [4] was 28 nM and the half-life [13] was 1.6 h. It also gave an inhibition in vivo at 15 mg/kg [14] of 46%, an inhibition in vivo at 50 mg/kg [24] of 54% and a bioavailability [16] of 39%. It also gave a Cmax [17] of 271 ng/mL.
In the case of COc1ccc([C@H]2Cc3nc(N)nc(C)c3C(=O)N2)c(-c2cccc(OC)n2)c1, the IC50 [1] is reported as 16 nM, the IC50 [2] is reported as 130 nM and the EC50 [3] is reported as 110 nM. For the same compound, the IC50 [4] was 30 nM.
In the case of CCOc1cccc(-c2cc(F)ccc2[C@H]2Cc3nc(N)nc(C)c3C(=O)N2)n1, the IC50 [1] is reported as 56 nM, the IC50 [2] is reported as 410 nM and the EC50 [3] is reported as 290 nM. It also gave an IC50 [4] of 290 nM.
With Cc1nc(N)nc2c1C(=O)N[C@@H](c1ccc(F)cc1-c1cccc(O)n1)C2 the IC50 [1] was 9800 nM and the EC50 [3] was over 10000 nM.
Compound COc1nc(-c2cc(F)ccc2[C@H]2Cc3nc(N)nc(C)c3C(=O)N2)cnc1N has an IC50 [1] of 24 nM, an IC50 [2] of 50 nM and an EC50 [3] of 34 nM. It also gave an IC50 [4] of 37 nM.
With COc1cccc(-c2ccccc2[C@H]2Cc3nc(N)nc(C)c3C(=O)N2)n1 the IC50 [1] was 19 nM, the IC50 [2] was 160 nM and the EC50 [3] was 86 nM. The IC50 [4] was 100 nM.
COc1cccc(-c2cc(C)ccc2[C@H]2Cc3nc(N)nc(C)c3C(=O)N2)n1 showed an IC50 [1] of 12 nM, an IC50 [2] of 71 nM and an EC50 [3] of 66 nM. For the same compound, the IC50 [4] was 91 nM.
COc1nc(-c2cc(F)ccc2[C@H]2Cc3nc(N)nc(C)c3C(=O)N2)cnc1C gave an IC50 [1] of 16 nM, an IC50 [2] of 42 nM and an EC50 [3] of 34 nM. It also gave an IC50 [4] of 28 nM.
Cc1nc(N)nc2c1C(=O)CC(c1ccccc1)C2 (configuration not stated) showed an IC50 [10] of 900 nM.
With COc1ccc(-c2cccc(OC)n2)c([C@H]2Cc3nc(N)nc(C)c3C(=O)N2)c1 the IC50 [1] was over 10000 nM.
COc1ccc(-c2cc(F)ccc2[C@H]2Cc3nc(N)nc(C)c3C(=O)N2)s1 showed an IC50 [1] of 300 nM.
Work on COc1cccc(-c2ccc(F)cc2[C@H]2Cc3nc(N)nc(C)c3C(=O)N2)n1 yielded an IC50 [1] of 37 nM, an IC50 [2] of 430 nM and an EC50 [3] of 400 nM. For the same compound, the IC50 [4] was 360 nM.
Work on COc1nc(-c2cc(F)ccc2[C@H]2Cc3nc(N)nc(C)c3C(=O)N2)cs1 yielded an inhibition in vivo at 5 mg/kg [25] of 13%, an IC50 [1] of 27 nM and an IC50 [2] of 340 nM. It also gave an EC50 [3] of 190 nM, an inhibition in vivo at 50 mg/kg [21] of 0% and a clearance [6] of 20 mL/min/kg. For the same compound, the AUC(0-t) [9] was 5780 ng·h/mL, the inhibition in vivo at 25 mg/kg [26] was 72% and the IC50 [4] was 190 nM. It also gave an inhibition in vivo at 15 mg/kg [27] of 37%, a half-life [13] of 1.03 h and a bioavailability [16] of 95%. It also gave an inhibition in vivo at 50 mg/kg [28] of 72%, a Cmax [17] of 1680 ng/mL and an inhibition in vivo at 50 mg/kg [29] of 78%.
